Bioassay records: PubChem BioAssay, several laboratories
A selection: hits, their analogues and other compounds. The true share with any hit is near 2.5%.
EP2 mod = EP2 receptor modulators, cAMP readout, primary screen, cell-based, HTRF cAMP, PGE2 stimulation; EP2-expressing cells, cAMP HTRF FRET, PGE2 co-stimulation; 260,000 compounds, 0.83% hits; Prostaglandin E2 receptor EP2 subtype (Homo sapiens), P43116; AID 940, 2007; induction, % at 25 µM;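 active = compounds whose cAMP rise, as percent of the full-agonist control response, exceeds 60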;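 note: rat C6 glioma line stably carrying human EP2 under a CMV promoter; the protocol text gives 20 µM as final concentration; 100% = response of wells given 1 µM PGE2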
Target sequence (P43116 whole entry, looked up): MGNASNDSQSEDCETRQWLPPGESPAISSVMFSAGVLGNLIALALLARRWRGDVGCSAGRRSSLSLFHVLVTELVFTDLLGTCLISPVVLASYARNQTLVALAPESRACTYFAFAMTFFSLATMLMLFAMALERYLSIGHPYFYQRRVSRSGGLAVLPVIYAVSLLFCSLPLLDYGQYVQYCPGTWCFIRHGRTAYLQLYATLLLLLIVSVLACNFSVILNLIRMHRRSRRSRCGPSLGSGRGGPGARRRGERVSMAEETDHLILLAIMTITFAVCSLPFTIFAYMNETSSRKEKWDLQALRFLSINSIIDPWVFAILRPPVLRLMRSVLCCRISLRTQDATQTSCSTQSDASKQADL
Tb hexokinase = Trypanosoma brucei hexokinase 1 inhibitors, primary screen, biochemical, G6PDH-coupled NADH absorbance, MLSCN library. 220,000 compounds, 0.11% hits. recombinant TbHK1, G6PDH-coupled NADH A340. inhibition, % at 10 µM. hexokinase 1 [Trypanosoma brucei];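 active = inhibition of 50% or more in the single-dose primary screen; inactive = inhibition below 50%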
PGE2 EP2 inh = human EP2 receptor antagonists, primary screen, TR-FRET cAMP, C6 glioma cells; Prostaglandin E2 receptor EP2 subtype (Homo sapiens), P43116; C6 glioma cells expressing human EP2; cells stimulated with saturating PGE2; inhibition, % at 25 µM; 260,000 compounds, 0.52% hits; AID 1422, 2008;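 active = percent inhibition above 40 after rounding to a whole number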;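 note: rat C6 glioma host cells with rolipram phosphodiesterase inhibitor present; the protocol text gives 20 µM as final concentration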
HKDC1 inh = HKDC1 hexokinase inhibitors, primary screen, biochemical, fluorescence, uHTS | recombinant HKDC1, G6PDH/diaphorase resazurin coupled fluorescence | inhibition, % at 20 µM | 340,000 compounds, 0.16% hits;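 active = inhibition above about 35% when tested at 20 µM, limit read from the data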;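 note: plate controls were DMSO wells with enzyme for no effect and DMSO wells lacking enzyme for full effect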
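Test system: HK5 enzyme. Quantity: 5 µg/mL HK5 final. Reagent: glucose and ATP substrates. Schedule: 90 min reaction incubation at room temperature, dark. Technique: resazurin-to-resorufin fluorescence via G6PDH and diaphorase coupling, 525/613 nm. Control set: DMSO wells with and without enzyme mix.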
PHOSPHO1 block = PubChem AID 1565 | Phosphoethanolamine/phosphocholine phosphatase (Homo sapiens), Q8TCT1 | recombinant PHOSPHO1, absorbance phosphatase assay | inhibition, % at 13.3 µM | 290,000 compounds, 1.1% hits; in the data active = inhibition above about 60%
Target sequence (Q8TCT1 whole entry, looked up): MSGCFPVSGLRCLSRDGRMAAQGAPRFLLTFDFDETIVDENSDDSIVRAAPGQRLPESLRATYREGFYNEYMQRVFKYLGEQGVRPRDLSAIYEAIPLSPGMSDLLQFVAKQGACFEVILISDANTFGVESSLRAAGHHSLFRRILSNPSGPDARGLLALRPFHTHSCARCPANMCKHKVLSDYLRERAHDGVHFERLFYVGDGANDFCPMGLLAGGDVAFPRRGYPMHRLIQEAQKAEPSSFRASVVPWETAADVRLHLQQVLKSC
PfG6PD inh = PfG6PD enzyme inhibitors, primary screen, biochemical, fluorescence intensity, uHTS; inhibition, % at 20 µM; glucose-6-phosphate dehydrogenase-6-phosphogluconolactonase (Plasmodium falciparum 3D7); PfGluPho enzyme, NADPH resazurin-diaphorase fluorescence; 350,000 compounds, 0.78% hits;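 active = inhibition reaching at least a set limit at 20 µM in the primary screen, cut at about 59% in these data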;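 note: 0% = DMSO wells with substrate and 100% = DMSO wells lacking glucose-6-phosphate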
HKDC1 act conf = HKDC1 hexokinase activators, confirmation, biochemical, single concentration. shares compounds with HKDC1 inh. recombinant HKDC1, G6PDH/diaphorase resazurin fluorescence; active compounds read low. inhibition, % at 20 µM. 740 compounds, 14% hits. AID 504708, 2011;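 active = inhibition at or below a set negative limit, negative inhibition meaning the enzyme was activated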
PfG6PD confirm = PfG6PD inhibitors, hit retest, confirmation, biochemical, fluorescence intensity, single concentration; recombinant PfGluPho, NADPH-diaphorase-resazurin fluorescence; shares compounds with PfG6PD inh; 2,400 compounds, 34% hits; inhibition, % at 20 µM;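 active = inhibition of at least 50% at 20 µM in any single replicate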;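 note: 0% = DMSO with substrate and 100% = DMSO lacking glucose-6-phosphate substrate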
Diaph ctr 10uM = diaphorase inhibitors and chemical oxidizers, confirmation, counter-screen for P. falciparum G6PD inhibitor project, biochemical, fluorescence intensity, 10 µM NADPH; shares compounds with PfG6PD inh; inhibition, % at 20 µM; diaphorase-coupled resazurin reduction, NADPH 10 uM; 820 compounds, 39% hits;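 active = average inhibition reaching 50% or more with the compound at 20 µM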;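 note: resorufin red fluorescence formed as diaphorase reduces resazurin using NADPH; 0% = DMSO with enzyme and 100% = DMSO without enzyme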
Diaphorase 30uM = diaphorase inhibitors and chemical oxidizers, confirmation, counter-screen for P. falciparum G6PD inhibitor project, biochemical, fluorescence intensity, 30 µM NADPH; shares compounds with PfG6PD inh; Diaphorase/resazurin coupled assay, resorufin fluorescence; inhibition, % at 20 µM; 820 compounds, 29% hits; AID 504863, 2011;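 active = inhibition averaging 50% or more, tested at 20 µM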;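 note: 0% = DMSO with enzyme and 100% = DMSO wells lacking diaphorase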
* = called active by the depositor.

For CCCCCP(=O)(O)c1ccccc1 the results were EP2 mod 21.7, Tb hexokinase 6.1, PGE2 EP2 inh 5.9, HKDC1 inh -6.7, PHOSPHO1 block 0.6 and PfG6PD inh 6.4.
Screening Cc1ccsc1/C=C1\C(=O)NC(=S)N(C)C1=O returned HKDC1 inh 5.0, PHOSPHO1 block 29.1 and PfG6PD inh 37.2.
Screening N[C@@H](Cc1cc(Br)c(O)c(Br)c1)C(=O)O returned EP2 mod 9.7, Tb hexokinase -0.7, PGE2 EP2 inh 14.5 and PHOSPHO1 block 6.0.
For Oc1ccc(O)c2c1C1(Cl)C(Cl)=C(Cl)C2(Cl)C1(Cl)Cl the results were HKDC1 inh -1.8, PfG6PD inh 73.3* and PfG6PD confirm 12.4.
Screening COc1cc(O)c(C(=O)O)c(-c2cc(O)c(O)cc2C)c1 returned EP2 mod 23.1, Tb hexokinase 7.4, PGE2 EP2 inh 76.6*, HKDC1 inh 1.3, PHOSPHO1 block -18.7, PfG6PD inh 104.7*, PfG6PD confirm 107.0*, Diaph ctr 10uM 38.0 and Diaphorase 30uM 24.9.
`COc1cc2c(ccc3c4cc(OC)c(OC)cc4c[n+](C)c23)cc1O` gave HKDC1 inh 1.8 and PfG6PD inh 40.8.
CN1CCC(NCCO)CC1 was read as EP2 mod -45.0 and PGE2 EP2 inh 8.6.
Screening COC(=O)C1=C(C(=O)OC)SC2(S1)C(C(=O)OC)=C(C(=O)OC)Sc1c2ssc1=O returned HKDC1 inh -108.7, PfG6PD inh 86.4*, HKDC1 act conf -88.9*, PfG6PD confirm 60.3*, Diaph ctr 10uM -2.4 and Diaphorase 30uM -3.3.
O=C1NC(=O)N(c2ccc3c(c2)OCO3)C(=O)/C1=C/c1ccsc1 was read as EP2 mod -34.4, Tb hexokinase -3.8, PGE2 EP2 inh 4.3, HKDC1 inh -7.6, PHOSPHO1 block 5.6 and PfG6PD inh 28.4.
`O=C1C(=O)c2ccccc2-c2ccccc21` gave EP2 mod -37.8, Tb hexokinase -5.5, PGE2 EP2 inh 44.6*, HKDC1 inh 30.8, PHOSPHO1 block 99.7*, PfG6PD inh 116.8*, PfG6PD confirm 97.0*, Diaph ctr 10uM 88.4* and Diaphorase 30uM 89.7*.
Screening CCCCc1nc2ccccc2c(=O)n1-c1ccccc1[N+](=O)[O-] returned EP2 mod 36.8, Tb hexokinase -1.8, PGE2 EP2 inh 8.0, HKDC1 inh -3.4, PHOSPHO1 block -35.3 and PfG6PD inh -2.2.
CC(Cc1ccccn1)N(C)Cc1cnc(N2CCCCC2)nc1 (stereo not given) was read as EP2 mod -19.3 and PGE2 EP2 inh 5.7.
`CCOC(=O)C(O)(c1ccc(NC(=O)c2ccc(Cl)c(Cl)c2)cc1)C(F)(F)F` (stereo not given) gave EP2 mod -48.3, Tb hexokinase 1.8, PGE2 EP2 inh 2.7, HKDC1 inh -0.9, PHOSPHO1 block 16.0, PfG6PD inh 62.4* and PfG6PD confirm -27.4.
`O=C(CN1C2CCC1CC(O)(c1ccco1)C2)NC(c1ccccc1)c1ccccc1` (stereo not given) gave EP2 mod 3.1.
For CN1CC[C@@]2(C)c3cc(O)ccc3N(C)[C@@H]12 the results were HKDC1 inh 33.5, PfG6PD inh 83.2*, HKDC1 act conf 17.4, PfG6PD confirm 103.6*, Diaph ctr 10uM 74.3* and Diaphorase 30uM 47.8.
CCOC(=O)c1c(-n2c(C)cc(/C=C3\C(=O)NC(=O)N(C)C3=O)c2C)sc2c1CCCC2 was read as EP2 mod 36.9, Tb hexokinase -1.0, PGE2 EP2 inh 12.3, HKDC1 inh 51.2*, PHOSPHO1 block -9.1, PfG6PD inh -13.1 and HKDC1 act conf 34.0.
`CCCCc1nc2ccccc2c(=O)n1-c1ccc(O)cc1` gave EP2 mod 14.6, Tb hexokinase 4.6, PGE2 EP2 inh 8.9, HKDC1 inh -4.4, PHOSPHO1 block -10.4 and PfG6PD inh -9.7.
For COC(=O)CC1=C(C(=O)OC)C2(C(=O)Nc3ccc(F)cc32)C(C#N)=C(N)O1 (stereo not given) the results were EP2 mod 22.9 and PGE2 EP2 inh 14.3.
CCOC(=O)C(O)(c1ccc(N(C)C(=O)c2ccc(Cl)c(Cl)c2)cc1)C(F)(F)F (stereo not given) was read as EP2 mod -11.8, Tb hexokinase -7.0, PGE2 EP2 inh 1.8, HKDC1 inh 2.2, PHOSPHO1 block 17.2 and PfG6PD inh 14.5.
For Cc1ccc(N2C(=O)NC(=O)/C(=C\c3cc(C)n(-c4ccc(C(=O)O)cc4)c3C)C2=O)cc1 the results were HKDC1 inh 1.3, PHOSPHO1 block 36.9 and PfG6PD inh -0.2.
`N#CC(C#N)=Cc1ccc(C=C(C#N)C#N)cc1` gave EP2 mod -41.9, Tb hexokinase 2.9, PGE2 EP2 inh 17.6, HKDC1 inh 37.6*, PHOSPHO1 block 33.4, PfG6PD inh 18.0 and HKDC1 act conf -4.5.
O=C(O)CC1OCC=C2CN3CCC45C6=CC(=O)C(=O)C([N+](=O)[O-])=C6NC4C1C2CC35 (stereo not given) was read as EP2 mod 19.5, Tb hexokinase -19.1, PGE2 EP2 inh 4.8, HKDC1 inh 42.5*, PHOSPHO1 block 36.8, PfG6PD inh 106.9*, HKDC1 act conf 28.5, PfG6PD confirm 105.2*, Diaph ctr 10uM 91.2* and Diaphorase 30uM 96.5*.
O=C1NC(=O)N(c2ccc3c(c2)OCO3)C(=O)/C1=C/c1cccs1 was read as EP2 mod -84.2, Tb hexokinase -3.3, PGE2 EP2 inh 92.1*, HKDC1 inh -3.1, PHOSPHO1 block 35.1, PfG6PD inh 67.2* and PfG6PD confirm 44.9.
